Results on 14 compounds are retold here after ChEMBL document CHEMBL1667815, “Pharmacophore models based studies on the affinity and selectivity toward 5-HT1A with reference to α1-adrenergic receptors among arylpiperazine derivatives of phenytoin” (Bioorg Med Chem, 2011).

Assay [1] deals with T1, 5-hydroxytryptamine receptor 1A (Rattus norvegicus) (UniProt P19327).
T1 sequence (whole entry): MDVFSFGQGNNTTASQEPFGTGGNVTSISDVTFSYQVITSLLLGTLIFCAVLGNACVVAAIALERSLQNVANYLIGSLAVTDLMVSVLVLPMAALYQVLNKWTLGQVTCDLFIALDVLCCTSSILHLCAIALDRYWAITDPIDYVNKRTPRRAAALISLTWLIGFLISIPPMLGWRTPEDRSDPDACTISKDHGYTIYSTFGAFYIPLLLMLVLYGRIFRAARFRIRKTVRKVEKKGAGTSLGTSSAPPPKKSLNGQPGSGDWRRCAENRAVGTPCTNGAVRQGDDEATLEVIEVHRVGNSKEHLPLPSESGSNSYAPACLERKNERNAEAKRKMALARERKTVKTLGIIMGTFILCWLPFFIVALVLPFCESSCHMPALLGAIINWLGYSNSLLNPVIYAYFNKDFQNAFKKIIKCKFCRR
Briefly: Displacement of [3H]-8-OH-DPAT from 5-HT1A receptor in rat hippocampal membranes by liquid scintillation counting. In kind it is cell membranes. Particulars: Hippocampus, Membrane. An outline of the steps:
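Native 5-HT1A sites in rat hippocampal membranes, labelled with [3H]-8-OH-DPAT (170.2 Ci/mmol). Each compound was tested at two concentrations (0.1 and 1), each in triplicate. Bound radioactivity was counted by liquid scintillation. Ks values were estimated from three independent binding experiments and reproduced within 20%.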

Assay [2] addresses T2, Adrenergic receptor alpha-1 (Rattus norvegicus, UniProt P15823+P23944+P43140).
T2 sequence (P15823 whole entry): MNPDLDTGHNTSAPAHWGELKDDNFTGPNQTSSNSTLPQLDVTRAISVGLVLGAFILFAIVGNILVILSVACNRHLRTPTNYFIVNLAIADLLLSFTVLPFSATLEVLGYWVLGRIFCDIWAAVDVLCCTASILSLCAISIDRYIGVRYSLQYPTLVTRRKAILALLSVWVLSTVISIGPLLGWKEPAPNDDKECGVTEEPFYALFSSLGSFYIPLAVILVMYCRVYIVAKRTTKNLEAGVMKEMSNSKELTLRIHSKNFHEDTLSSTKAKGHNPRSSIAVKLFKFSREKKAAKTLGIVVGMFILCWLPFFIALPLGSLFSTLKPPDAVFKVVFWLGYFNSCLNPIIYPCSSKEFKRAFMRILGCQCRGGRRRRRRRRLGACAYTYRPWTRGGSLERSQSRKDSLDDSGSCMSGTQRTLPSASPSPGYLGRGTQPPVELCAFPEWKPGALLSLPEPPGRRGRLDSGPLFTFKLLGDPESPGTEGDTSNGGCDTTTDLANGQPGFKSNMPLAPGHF
T2 sequence (P23944 whole entry): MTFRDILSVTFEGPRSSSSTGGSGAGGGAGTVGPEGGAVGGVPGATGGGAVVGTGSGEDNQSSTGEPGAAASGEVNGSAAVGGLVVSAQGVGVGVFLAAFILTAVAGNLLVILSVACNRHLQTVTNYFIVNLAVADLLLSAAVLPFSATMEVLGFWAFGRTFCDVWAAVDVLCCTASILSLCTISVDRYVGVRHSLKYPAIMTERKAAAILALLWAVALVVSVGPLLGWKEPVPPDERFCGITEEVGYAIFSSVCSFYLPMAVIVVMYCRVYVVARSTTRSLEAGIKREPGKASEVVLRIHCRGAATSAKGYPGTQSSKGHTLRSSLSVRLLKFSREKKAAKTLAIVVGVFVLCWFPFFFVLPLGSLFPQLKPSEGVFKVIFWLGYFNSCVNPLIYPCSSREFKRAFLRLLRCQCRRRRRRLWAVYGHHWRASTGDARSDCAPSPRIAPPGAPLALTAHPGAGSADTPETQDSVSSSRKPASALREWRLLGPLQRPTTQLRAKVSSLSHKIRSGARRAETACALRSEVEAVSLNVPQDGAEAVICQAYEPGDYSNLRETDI
T2 sequence (P43140 whole entry): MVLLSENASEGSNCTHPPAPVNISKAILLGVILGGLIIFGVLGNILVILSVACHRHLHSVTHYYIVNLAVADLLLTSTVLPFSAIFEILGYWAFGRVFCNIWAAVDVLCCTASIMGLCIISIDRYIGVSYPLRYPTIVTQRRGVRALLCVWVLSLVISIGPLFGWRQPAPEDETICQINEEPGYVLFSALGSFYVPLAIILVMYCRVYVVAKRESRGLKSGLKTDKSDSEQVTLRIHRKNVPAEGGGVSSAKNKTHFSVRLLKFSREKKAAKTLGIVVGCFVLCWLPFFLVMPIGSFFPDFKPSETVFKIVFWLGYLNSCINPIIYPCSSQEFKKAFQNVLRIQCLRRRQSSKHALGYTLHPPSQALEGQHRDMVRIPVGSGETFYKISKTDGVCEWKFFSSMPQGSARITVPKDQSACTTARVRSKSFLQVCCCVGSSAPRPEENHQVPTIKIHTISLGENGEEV
Nature of the assay: Displacement of [3H]-prazosin from alpha1-adrenergic receptor in rat cerebral cortex membranes after 30 mins by scintillation counting. In kind it is cell membranes, Membrane. On the technique in general: Loss of bound radioactivity is the signal in a displacement assay; it reports binding, not function.

The species named for assay [3] is Rattus norvegicus. Nature of the assay: Selectivity ratio of Ki for alpha1-adrenergic receptor in rat cerebral cortex membranes to Ki for 5-HT1A receptor in rat hippocampal membranes. In kind it is cell membranes. Particulars: Membrane.
The target in assay [4] is Adrenergic receptor alpha-1 (Rattus norvegicus) (UniProt P15823+P23944+P43140). Particulars: Wistar, Thoracic aorta.

The Ki is a dissociation constant, usually derived from enzyme kinetics or from competition with a known ligand. For `COc1ccccc1N1CCN(CC(O)CN2C(=O)N(CC(=O)O)C(=O)C2(c2ccccc2)c2ccccc2)CC1.Cl` (racemic), the Ks in assay [1] worked out at 575 nM. In assay [2], this compound gave a Ki of 4.8 µM. Besides, the Ratio in assay [3] amounted to 8.35.

In assay [1], `CCN1C(=O)N(CC(O)CN2CCN(c3ccccc3)CC2)C(c2ccccc2)(c2ccccc2)C1=O` (racemic) gave a Ks of 610 nM.

`CCOC(=O)C(C)N1C(=O)N(CC(O)CN2CCN(c3ccccc3OC)CC2)C(c2ccccc2)(c2ccccc2)C1=O` (racemic) showed a Ks in assay [1] of 30 nM. Moreover, in assay [3], the Ratio came to 4.52.

`CCOC(=O)CN1C(=O)N(CC(O)CN2CCN(c3ccccc3OC)CC2)C(c2ccccc2)(c2ccccc2)C1=O` (racemic) showed a Ks in assay [1] of 88 nM.

The compound `CCOc1ccccc1N1CCN(CC(CN2C(=O)N(C)C(=O)C2(c2ccccc2)c2ccccc2)OC(C)=O)CC1` (racemic) had a Ks in assay [1] of 38 nM.

The compound `CCOc1ccccc1N1CCN(CC(O)CN2C(=O)N(C(C)C(=O)OC)C(=O)C2(c2ccccc2)c2ccccc2)CC1` (racemic) displayed a Ks in assay [1] of 28 nM.

In the case of `CCOc1ccccc1N1CCN(CC(O)CN2C(=O)N(C)C(=O)C2(c2ccccc2)c2ccccc2)CC1` (racemic), the Ks in assay [1] was determined as 7 nM. Besides, in assay [3], the Ratio worked out at 17.4.

The compound `CCOc1ccccc1N1CCN(CC(O)CN2C(=O)N(CC(=O)OC)C(=O)C2(c2ccccc2)c2ccccc2)CC1` (racemic) showed a Ks in assay [1] of 37 nM.

What is called pKb is the negative decadic logarithm of the Kb, by convention in mol/L. A higher pKb goes with a small Kb. `CCOc1ccccc1N1CCN(CC(O)CN2C(=O)NC(=O)C2(c2ccccc2)c2ccccc2)CC1` (racemic) returned a Ks in assay [1] of 83 nM. This compound yielded a pKb in assay [4] of 7.44.

`COC(=O)C(C)N1C(=O)N(CC(O)CN2CCN(c3ccccc3OC)CC2)C(c2ccccc2)(c2ccccc2)C1=O` (racemic): the Ks in assay [1] was determined as 104 nM. In addition, the Ratio in assay [3] was 1.

In assay [1], `COC(=O)CN1C(=O)N(CC(O)CN2CCN(c3ccccc3OC)CC2)C(c2ccccc2)(c2ccccc2)C1=O` (racemic) showed a Ks of 86 nM. Moreover, in assay [3], the Ratio is 2.29.

The compound `COc1ccccc1N1CCN(CC(O)CN2C(=O)N(C)C(=O)C2(c2ccccc2)c2ccccc2)CC1` (racemic) came in with a Ks in assay [1] of 22 nM.

In turn, `COc1ccccc1N1CCN(CC(O)CN2C(=O)NC(=O)C2(c2ccccc2)c2ccccc2)CC1` (racemic) yielded a Ks in assay [1] of 95 nM.

As for `O=C1NC(=O)C(c2ccccc2)(c2ccccc2)N1CC(O)CN1CCN(c2ccccc2)CC1` (racemic), the Ks in assay [1] is 573 nM.
